Assay results as given in ChEMBL document CHEMBL1157725 (Bioorg Med Chem, 2010).

Columns and labels:
MCF7 = assay: Antiproliferative activity against human MCF7 cells after 24 hrs by SRB assay; type: functional, cell-based; conditions: MCF7, 24 h
Summary of the method: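 MCF-7 cells are grown for 24 h with or without drug, then for a further 48 h. Total cell protein is measured by sulforhodamine B staining, and the IC₅₀ is derived from it.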

[1] = Inhibition of tubulin polymerization by turbidimetry
Summary of the method: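 Tubulin at 10 µM (1.0 mg/mL). Polymerization followed turbidimetrically at 350 nm in temperature-controlled spectrophotometers.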

[2] = Inhibition of tubulin in rat A10 cells assessed as induction of cellular microtubule disassembly after 18 hrs by indirect immunofluorescence technique; type: cell-based; conditions: A10, 18 h
Summary of the method: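 A-10 cells plated on glass coverslips and treated with compound at varying concentrations for 18 h. After fixation, microtubules immunostained with a β-tubulin antibody (indirect immunofluorescence) and nuclei stained with DAPI. Read by fluorescence microscopy. Percentage of cellular microtubule loss estimated visually across the concentration range.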

## COc1ccc(C(=O)/C=C/c2cc(OC)c(OC)c(OC)c2)cc1B(O)O
MCF7
  IC50: > 2.5 µM
[1]
  IC50: > 40 µM
[2]
  EC50: > 15 µM
